Experimental data: the array DNA melting data of Ke et al. (doi:10.1101/2024.01.08.574731)

Experiments:
[1] = folding enthalpy; higher = less favourable; fluorescence melt of hairpins on a sequencing array, two-state fit; conditions: sodium 0.088 M
In short: (§1)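 Melting temperature and folding enthalpy were derived from bootstrapped two-state fits. The fitted temperatures were raised by 9.35 °C to agree with UV melts, and four replicates were combined by inverse variance. The underlying data were Cy3 fluorescence images of library hairpins, with annealed Cy3 and quencher oligos, on a sequenced MiSeq flow cell in 50 mM Na-HEPES pH 8.0, 25 mM NaCl, taken in 2.5 °C steps up to 60 °C, normalised to pre-quench Cy3 and to control constructs.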

[2] = melting temperature; fluorescence melt of hairpins on a sequencing array, two-state fit, raised by 9.35 °C to match UV melts; conditions: sodium 0.088 M
In short: as §1

Row | Sequence | folding enthalpy [1] [kcal/mol] | Tm [2] [°C]
1 | CGGAGGAAACTCCG (((((....))))) | -20.5 | 57.1
2 | GATCATGTATATGATC ((((((....)))))) | -41.7 | 55.3
3 | GCTCTCGGAAACGAGGGC ((.((((....)))).)) | -40 | 58.7
4 | GCCCGAGGAAACTTGGGC ((((.((....)).)))) | -41.1 | 58.1
5 | GAGCCCGGAAACGGACTC (((.(((....))).))) | -33.1 | 52.4
6 | GTAAGTGCGAAAGCATAC (((..(((....)))))) | -11.2 | 27.2
7 | GAAGTAGCGAAAGCTTTC (((..(((....)))))) | -9.46 | 30.3
8 | GCACTCGAAAGAGCGTGC ((((((....)))..))) | -25.9 | 43.2
9 | GCAGTCGGAAACAACTGC (((((.(....).))))) | -32.9 | 46.1
10 | GGTCGGGGAAACTCGGCC ((.((.(....).)).)) | -34 | 49.1
11 | GGATAACGAAAGTTTCC (((.(((....)))))) | -20.4 | 40.1
12 | GGGGAAGGAAACTTCCTC (.(((((....))))).) | -21.6 | 46.8
13 | GATCCAGGATGGATC ((((((...)))))) | -40.5 | 57.8
14 | GCCTTTGCGAAAGCAGGC (((..(((....)))))) | -20.9 | 50.3
15 | GCAGGGCGAAAGCGTTGC (((..((....))..))) | -19.1 | 54.1
16 | GATGACGGAAACGTCACC (.(((((....))))).) | -14.6 | 40
17 | GAGTTGGGAAACTGACTC ((((..(....)..)))) | -26.7 | 34.4
18 | GTGTATGCGAAAGCACAC (((..(((....)))))) | -22.1 | 45.4
19 | GTTTATCGAAAGATAAC (((.(((....)))))) | -18.6 | 35.5
20 | GTACGTGGAAACATGTGC (.((.((....)).)).) | -24.4 | 36.5
21 | GTACACGAAAGTGGCTAC ((((((....)))..))) | -13.9 | 35.7
22 | GGTCCCGAAAGGGCTACC ((((((....)))..))) | -10.9 | 39.8
23 | GTCCGTCGAAAGACCGAC (((.(((....))).))) | -21.5 | 42.8

Row | Sequence | folding enthalpy [1] [kcal/mol] | Tm [2] [°C]
24 | GTCTTCGGAAACGAAGAC (((((((....))))))) | -30.5 | 64.8
25 | GATCATAGTATGATC ((((((...)))))) | -35.6 | 47.2
26 | GTCCGCGAAAGCGCGAC ((((((....))).))) | -20.7 | 56.9
27 | GTGATAGGAAACTATCGC (.(((((....))))).) | -38.2 | 46.3
28 | GACACCGGAAACAGTGTC (((((.(....).))))) | -28.8 | 44.3
29 | GCACGAGCGAAAGCTTGC (((..(((....)))))) | -11.3 | 41
30 | CTCCAGAAATGGAG (((((....))))) | -18.9 | 44.9
31 | GTAGATGGAAACGTCTAC (((((.(....).))))) | -31.3 | 43.6
32 | GATCCCGATGGGATC ((((((...)))))) | -36.5 | 61.3
33 | GATCGAGAAGTCGATC ((((((....)))))) | -31.1 | 55.4
34 | GACTCCGAAAGGAAGTC ((((((....))).))) | -28.8 | 52.4
35 | GATCTCCTATGAGATC ((((((....)))))) | -39.2 | 53.4
36 | CGCAAGCGGAAACGCGCG (((..(((....)))))) | -22 | 56.9
37 | GTCAACGAAAGTTCCGAC ((((((....)))..))) | -9.76 | 20.9
38 | GCTCCAGGAAACTGGAAC (.(((((....))))).) | -18.7 | 38.3
39 | GCTTCAGGAAACCGAAGC (((((.(....).))))) | -35.9 | 46.3
40 | GCTCGAGGAAACCCGAGC (((((.(....).))))) | -30.9 | 54.3
41 | GGCGCAGGAAACTGCGTC (.(((((....))))).) | -20.6 | 66.1
42 | GATGCCGAAAGGCGATC ((((((....))).))) | -15.1 | 50.6
43 | GCGGGAGGAAACTCCTGC ((.((((....)))).)) | -39 | 58.1
44 | GTCTGGGGAAACCCGGAC (((.(((....))).))) | -39.6 | 55.5
45 | CGGTCGGAAACGAACCCG ((((((....)))..))) | -19.3 | 38.2
46 | GCTCCGCGAAAGCGCCGC ((..(((....)))..)) | -6.58 | 28.9

Row | Sequence | folding enthalpy [1] [kcal/mol] | Tm [2] [°C]
47 | GCTCCCGAAAGGGGCAGC ((((((....)))..))) | -12.5 | 49.8
48 | GCGAAAGAAATTTCGC ((((((....)))))) | -34 | 55
49 | GCGCTCGAAAGAGACGC ((((((....))).))) | -28.6 | 58
50 | GGTCTGGAAACAGACC ((((((....)))))) | -38 | 63.9
51 | CGGCTCGGAAACGAACCG (((.(((....))).))) | -44.5 | 51
52 | GATCCTATCAGGATC ((((((...)))))) | -35.7 | 57.2
53 | GGAACCCGAAAGGGATCC (((.(((....))).))) | -28 | 54.5
54 | GCCGACCCGAAAGGGGGC (((..(((....)))))) | -18.4 | 55.7
55 | CGACTGAAAAGTCG (((((....))))) | -26.5 | 58.5
56 | GGAGGCGAAAGCCGGTCC ((((((....)))..))) | -9.6 | 43.3
57 | GATGTAGCGAAAGCTATC (((..(((....)))))) | -12 | 31.4
58 | GACGTTACGAAAGTAGTC (((..(((....)))))) | -27.2 | 44.2
59 | GAGGGCGAAAGCCACTC ((((((....))).))) | -13.7 | 53.4
60 | GCAAGGCGAAAGCGTCGC ((.(.((....)).).)) | -15.4 | 40.7
61 | GTGATGGGAAACCATCGC (.(((((....))))).) | -23.7 | 55.1
62 | GGAGGTCGAAAGACATCC (((.(((....))).))) | -38.7 | 57.5
63 | GCGACAGGAAACTGCCGC (((.(((....))).))) | -46.4 | 55.9
64 | GATCATCTGAATGATC ((((((....)))))) | -33.6 | 46.3
65 | GGAATGGGAAACCATTCC (((((((....))))))) | -45.1 | 60.4
66 | GGTACCGGAAACGATACC ((((.((....)).)))) | -31.9 | 42.7
67 | GTGACGGGAAACTGTCAC (((((.(....).))))) | -37.8 | 54.8
68 | GCTACGGGAAACTGTAGC (((((.(....).))))) | -48.3 | 52.1
69 | GGCCTCCGAAAGGAGCC (((.(((....)))))) | -16.5 | 62.4
